Measurements from ChEMBL document CHEMBL3758104, “Reinvestigating Old Pharmacophores: Are 4-Aminoquinolines and Tetraoxanes Potential Two-Stage Antimalarials?” (J Med Chem, 2016).
Activity calls are given as the source filed them. The rule behind the calls is not given here.

Columns and labels:
Plasmodium berghei [1] = experiment: Antimalarial activity against sporozoite stage of Plasmodium […] infected in human HepG2 cells; format: functional, organism-based
[2] = Half life in human liver microsomes at 1 uM by LC-MS/MS analysis; format: ADME
Plasmodium falciparum [3] = experiment: Antimalarial activity against chloroquine-susceptible Plasmodium falciparum D6 after 48 hrs by [3H]hypoxanthine incorporation assay; format: functional, organism-based
How it was run: (§1)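 P. falciparum D6 (Sierra I/UNC clone), W2 (Indochina I clone), TM91C235 (South-East Asian clone) cultured with compound; growth inhibition by [3H]hypoxanthine incorporation (modified Desjardins/Milhous method). Chloroquine, mefloquine, artemisinin as positive controls. IC50 in nM; technical triplicates, curve fits R2 0.96–1.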

Plasmodium falciparum [4] = experiment: Antimalarial activity against mutidrug resistant Plasmodium falciparum TM91C235 after 48 hrs by [3H]hypoxanthine incorporation assay; format: functional, organism-based; how it was run: as §1
Plasmodium falciparum [5] = experiment: Antimalarial activity against chloroquine-resistant Plasmodium falciparum W2 after 48 hrs by [3H]hypoxanthine incorporation assay; format: functional, organism-based; how it was run: as §1
RAW264.7 = experiment: Cytotoxicity against mouse RAW264.7 cells; format: cell-based
[6] = Half life in mouse liver microsomes at 1 uM by LC-MS/MS analysis; format: ADME
[7] = Selectivity index, ratio of IC50 for mouse RAW 264.7 cells to IC50 for chloroquine susceptible Plasmodium falciparum D6; format: toxicity; settings: read-out: Ratio IC50
[8] = Selectivity index, ratio of IC50 for human HepG2 cells to IC50 for chloroquine susceptible Plasmodium falciparum D6; format: toxicity, cell-based; settings: read-out: Ratio IC50
Mus musculus = experiment: Toxicity in Plasmodium berghei ANKA infected C57Bl6 mouse at 160 mg/kg/day, po administered for 3 days measured 2 times a day for 31 days; format: organism-based; settings: in vivo, 744 h
Plasmodium berghei [9] = experiment: Antimalarial activity against Plasmodium berghei ANKA infected in C57Bl6 mouse at 80 mg/kg/day, po measured on day 3 to 5 by Thompson test; format: functional
[10] = Inhibition of beta hematin formation measured as hemin equivalent after 18 hrs; format: physicochemical
How it was run: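 Hemin (16 mM in DMSO) mixed with compound at 0.125–5 mol equiv to hemin, plus water and 8 M acetate buffer pH 5.2, 25% DMSO final. Incubated 18 h at 37 °C. Pellet washed with DMSO, dissolved in 0.1 M NaOH, absorbance read at 405 nm (corrected at 670 nm) against a hemin calibration.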

Plasmodium berghei [11] = experiment: Antimalarial activity against Plasmodium berghei ANKA infected in C57Bl6 mouse assessed as increase in cure rate at 80 mg/kg/day, po administered for day 3 to 5 by Thompson test; format: functional, organism-based
How it was run: (§2)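 Modified Thompson test: C57Bl6 female mice inoculated intraperitoneally on day 0 with 1×10^6 P. berghei ANKA-infected erythrocytes; compound suspended in 0.5% hydroxyethylcellulose–0.1% Tween 80, given orally once daily on days 3, 4 and 5 post infection. Parasitemia by Giemsa-stained thin tail-blood smears on days 0, 3, 6, 10, 13, 17, 20, 24, 27, 31. Cure = survival without parasitemia to day 31.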

Plasmodium berghei [12] = experiment: Antimalarial activity against Plasmodium berghei ANKA infected in C57Bl6 mouse at 160 mg/kg/day, po measured on day 3 to 5 by Thompson test; format: functional
Plasmodium berghei [13] = experiment: Antimalarial activity against Plasmodium berghei ANKA infected in C57Bl6 mouse assessed as reduction of parasitemia at 160 mg/kg/day, po administered for day 3 to 5 measured after 10 to 14 days by Thompson test; format: functional, organism-based; how it was run: as §2
Plasmodium berghei [14] = experiment: Antimalarial activity against Plasmodium berghei ANKA infected in C57Bl6 mouse assessed as reduction of parasitemia at 160 mg/kg/day, po administered for day 3 to 5 measured on day 6 by Thompson test; format: functional, organism-based; how it was run: as §2
Plasmodium falciparum [15] = experiment: Antimalarial activity against 4th to 5th gametocyte stage of Plasmodium falciparum 3D7elo1-pfs16-CBG99 assessed as inhibition of gametocyte viability by luciferase reporter gene assay; format: functional, organism-based
How it was run: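 Stage IV–V gametocytes of luciferase-expressing 3D7elo1-pfs16-CBG99 strain (CBG99 under pfs16 promoter); luciferase activity as viability read-out. Viability = 100×(treated−blank)/(untreated−blank), blank = 100 nM epoxomicin-treated sample. Epoxomicin and dihydroartemisinin as positive controls. IC50 from nonlinear regression of dose–response; mean of three experiments in duplicate.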

Plasmodium berghei [16] = experiment: Antimalarial activity against sporozoite stage of Plasmodium berghei infected in human Huh7 cells assessed as inhibition of parasite infection pre-incubated for 24 hrs followed by parasite infection measured after 48 hrs by bioluminescence assay; format: functional, organism-based; settings: Huh-7
Plasmodium berghei [17] = experiment: Antimalarial activity against sporozoite stage of Plasmodium berghei infected in human Huh7 cells assessed as remaining parasite infection at 5 uM pre-incubated for 24 hrs followed by parasite infection measured after 48 hrs by bioluminescence assay; settings: Huh-7
HepG2 = experiment: Cytotoxicity against human HepG2 cells after 48 hrs by MTT assay; format: cell-based; settings: HepG2, 48 h
Plasmodium berghei [18] = experiment: Antimalarial activity against Plasmodium berghei ANKA infected in po dosed C57Bl6 mouse administered on day 3 to 5 by Thompson test; format: functional; how it was run: as §2
Plasmodium berghei [19] = experiment: Antimalarial activity against Plasmodium berghei ANKA infected in C57Bl6 mouse at 40 mg/kg/day, po on days 3 to 5 by Thompson test; format: functional

Structure (SMILES)	IC50 (Plasmodium falciparum [3]) [µM]	IC50 (Plasmodium falciparum [4]) [µM]	IC50 (Plasmodium falciparum [5]) [µM]	selectivity ratio [8]	Activity (Mus musculus)	IC50 (HepG2) [µM]	also measured
O=C1C(O)=C([C@H]2CC[C@H](c3ccc(Cl)cc3)CC2)C(=O)c2ccccc21 [ATOVAQUONE]							IC50 (Plasmodium berghei [1]): 0.022 µM
CC(CNc1ccnc2cc(Cl)ccc12)NCC12CC3CC(CC(C3)C1)C2 (configuration not stated)	0.002	0.009	0.01				half-life at 1 µM [2]: 13 min; IC50 (RAW264.7): 3.77 µM; half-life at 1 µM [6]: 10 min; selectivity ratio [7]: 1890
C[C@@H]1CC[C@H]2[C@@H](C)C(=O)O[C@@H]3O[C@@]4(C)CC[C@@H]1[C@]32OO4 [ARTEMISININ]	0.009	0.013	0.007				IC50 (Plasmodium berghei [1]): 12 µM
CC(CCNCC12CC3CC(CC(C3)C1)C2)Nc1c(F)cnc2ccccc12 (configuration not stated)	0.06	0.259	0.157	3	Non-toxic		MST (Plasmodium berghei [9]): 12.8 days; IC50 [10]: 0.61 equiv; Activity (Plasmodium berghei [11]): inactive
CC(CNCCC12CC3CC(CC(C3)C1)C2)Nc1ccnc2cc(Cl)ccc12 (configuration not stated)	0.001	0.001	0.004		Non-toxic		half-life at 1 µM [2]: 57 min; IC50 (RAW264.7): 2.91 µM; half-life at 1 µM [6]: 60 min; selectivity ratio [7]: 2910; MST (Plasmodium berghei [12]): 27.6 days; Activity (Plasmodium berghei [13]): inactive; Activity (Plasmodium berghei [14]): Active
Fc1ccc2c(CNCCCNc3ccnc4cc(Cl)ccc34)csc2c1					Non-toxic		MST (Plasmodium berghei [12]): 26.4 days
C[C@H]1[C@@H](O)O[C@@H]2O[C@@]3(C)CC[C@H]4[C@H](C)CC[C@@H]1[C@@]24OO3 [ARTENIMOL]							IC50 (Plasmodium falciparum [15]): 0.44 µM
CC(CCNCC12CC3CC(CC(C3)C1)C2)Nc1nc2cc(Cl)ccc2cc1F (configuration not stated)							IC50 (Plasmodium berghei [16]): 1 µM; % infection at 5 µM (Plasmodium berghei [17]): 2%
CC(CCNCC12CC3CC(CC(C3)C1)C2)Nc1ccnc2ccccc12 (configuration not stated)	0.017	0.135	0.185	136	Non-toxic	2.32	half-life at 1 µM [2]: 60 min; half-life at 1 µM [6]: 60 min; MST (Plasmodium berghei [9]): 15.2 days; IC50 [10]: 1.22 equiv; Activity (Plasmodium berghei [11]): inactive
CCN(CC)CCCC(C)Nc1nc2cc(Cl)ccc2cc1F (configuration not stated)							IC50 [10]: 2.43 equiv; IC50 (Plasmodium berghei [16]): 1 µM; % infection at 5 µM (Plasmodium berghei [17]): 40%
CC(CCCNCC12CC3CC(CC(C3)C1)C2)Nc1ccnc2cc(Cl)ccc12 (configuration not stated)	0.021	0.023	0.022	1160		24.3	half-life at 1 µM [2]: 49 min; half-life at 1 µM [6]: 57 min
C[C@H]1[C@H](N2CCS(=O)(=O)CC2)O[C@@H]2O[C@@]3(C)CC[C@H]4[C@H](C)CC[C@@H]1[C@@]24OO3 [ARTEMIFONE]							IC50 (Plasmodium berghei [1]): 0.04 µM
CC(CCCNCC12CC3CC(CC(C3)C1)C2)Nc1c(F)cnc2cc(Cl)ccc12 (configuration not stated)	0.198	0.342	0.488	18		3.55	
Fc1ccc2scc(CNCCCCNc3ccnc4cc(Cl)ccc34)c2c1					Non-toxic		MST (Plasmodium berghei [12]): 30 days; MST (Plasmodium berghei [9]): 30.2 days
CC(CCCNc1ccnc2cc(Cl)ccc12)NCC12CC3CC(CC(C3)C1)C2 (configuration not stated)	0.051	0.165	0.282	32		1.61	
CC(CCNCCC12CC3CC(CC(C3)C1)C2)Nc1ccnc2ccccc12 (configuration not stated)	0.007	0.102	0.126	227		1.59	
CC(CNCC12CC3CC(CC(C3)C1)C2)Nc1ccnc2cc(Cl)ccc12 (configuration not stated)	0.001	0.001	0.003				half-life at 1 µM [2]: 11 min; IC50 (RAW264.7): 2.9 µM; half-life at 1 µM [6]: 10 min; selectivity ratio [7]: 2900

Structure (SMILES)	IC50 (Plasmodium falciparum [3]) [µM]	IC50 (Plasmodium falciparum [4]) [µM]	IC50 (Plasmodium falciparum [5]) [µM]	selectivity ratio [8]	Activity (Mus musculus)	IC50 (HepG2) [µM]	also measured
CC(CCCNCCC12CC3CC(CC(C3)C1)C2)Nc1ccnc2ccccc12 (configuration not stated)	0.012	0.286	0.393	133		1.59	
CC(CNc1ccnc2cc(Cl)ccc12)NCCC12CC3CC(CC(C3)C1)C2 (configuration not stated)	0.006	0.007	0.007	4190	Non-toxic	25.1	half-life at 1 µM [2]: 27 min; half-life at 1 µM [6]: 60 min; MST (Plasmodium berghei [9]): 15.3 days; Activity (Plasmodium berghei [13]): inactive; MAC (Plasmodium berghei [18]): 80 mg/kg/day; Activity (Plasmodium berghei [14]): Active
CC(CCNCCC12CC3CC(CC(C3)C1)C2)Nc1ccnc2cc(Cl)ccc12 (configuration not stated)	0.013	0.013	0.013	1870		24.3	half-life at 1 µM [2]: 60 min; half-life at 1 µM [6]: 60 min; IC50 (Plasmodium berghei [16]): 2.5 µM; % infection at 5 µM (Plasmodium berghei [17]): 8%
CC(CCCNc1ccnc2cc(Cl)ccc12)NCCC12CC3CC(CC(C3)C1)C2 (configuration not stated)	0.009	0.047	0.081	289		2.6	
CC(CCNCCC12CC3CC(CC(C3)C1)C2)Nc1c(F)cnc2cc(Cl)ccc12 (configuration not stated)	0.143	0.171	0.203	22		3.21	IC50 (Plasmodium berghei [16]): 1 µM; % infection at 5 µM (Plasmodium berghei [17]): 3%
Clc1ccc2c(NCCNCC34CC5CC(CC(C5)C3)C4)ccnc2c1					Non-toxic		MST (Plasmodium berghei [19]): >21.4 days; Activity (Plasmodium berghei [13]): inactive; MAC (Plasmodium berghei [18]): 40 mg/kg/day; Activity (Plasmodium berghei [14]): Active
CC(NCCCCNc1ccnc2cc(Cl)ccc12)C12CC3CC(CC(C3)C1)C2 (configuration not stated)	0.007	0.019	0.025	441		3.09	
COC(=O)CCC(C)[C@H]1CC[C@H]2[C@@H]3[C@H](OC(C)=O)C[C@@H]4CC5(CC[C@]4(C)[C@H]3C[C@H](OC(C)=O)[C@]12C)OOC1(CCCCC1)OO5 (some centres not stated)							IC50 (Plasmodium berghei [16]): < 1 µM; % infection at 5 µM (Plasmodium berghei [17]): 31%
CC(CCNCCC12CC3CC(CC(C3)C1)C2)Nc1c(F)cnc2ccccc12 (configuration not stated)	0.154	0.546	0.394	3			
CC(CCCNCCC12CC3CC(CC(C3)C1)C2)Nc1c(F)cnc2cc(Cl)ccc12 (configuration not stated)	0.288	0.59	0.547	9		2.61	
CCN(CC)CCCC(C)Nc1c(F)cnc2cc(Cl)ccc12 (configuration not stated)					Non-toxic		MST (Plasmodium berghei [12]): 16.8 days; IC50 [10]: 1.07 equiv; IC50 (Plasmodium berghei [16]): 1 µM; % infection at 5 µM (Plasmodium berghei [17]): 35%
CCN(CC)CCCC(C)Nc1ccnc2cc(Cl)ccc12 (configuration not stated) [CHLOROQUINE]							MST (Plasmodium berghei [12]): >31 days; MST (Plasmodium berghei [9]): 25.6 days; IC50 (Plasmodium berghei [1]): 9 µM
CC(NCCCNc1ccnc2cc(Cl)ccc12)C12CC3CC(CC(C3)C1)C2 (configuration not stated)	0.004	0.015	0.022	790			half-life at 1 µM [2]: 16 min; IC50 (RAW264.7): 3.16 µM; half-life at 1 µM [6]: 11 min
CCN(CC)CCCNc1nc2cc(Cl)ccc2cc1F					Non-toxic		MST (Plasmodium berghei [12]): 20.2 days
CCN(CC)CCCNc1c(F)cnc2cc(Cl)ccc12					Non-toxic		MST (Plasmodium berghei [12]): 14.6 days
O[C@@H](c1cc(C(F)(F)F)nc2c(C(F)(F)F)cccc12)[C@H]1CCCCN1 [(S,R)-MEFLOQUINE]			0.005				
